Results published in ChEMBL document CHEMBL2029264, “Indole-based fibrates as potential hypolipidemic and antiobesity agents” (J Med Chem, 2012).

What was measured:
Assay type in all cases: functional
Rattus norvegicus [1] = assay: Antihyperlipidemic activity in Triton WR-1339-induced hyperlipidemic rat assessed as decrease in plasma total cholesterol level at 100 mg/kg, po relative to control; set-up: scale not given: the % may be the effect or the level left
How it was run: (§1)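 Triton WR-1339 given to rats to induce hyperlipidemia; oral dosing. Plasma TC, PL, TG in mg/dL; PHLA as […]/h/mL plasma. Mean ± SD of six rats; Triton group compared with control, Triton plus dosed group compared with Triton group.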

Rattus norvegicus [2] = assay: Antihyperlipidemic activity in Triton WR-1339-induced hyperlipidemic rat assessed as decrease in plasma phospholipid level at 100 mg/kg, po relative to control; set-up: scale not given: the % may be the effect or the level left; how it was run: as §1
Rattus norvegicus [3] = assay: Antihyperlipidemic activity in Triton WR-1339-induced hyperlipidemic rat assessed as decrease in plasma triglyceride level at 100 mg/kg, po relative to control; set-up: scale not given: the % may be the effect or the level left; how it was run: as §1
Rattus norvegicus [4] = assay: Antihyperlipidemic activity in HFD-induced hyperlipidemic Charles Foster rat assessed as decrease in plasma LDL-phospholipid level at 100 mg/kg, po administered for 4 weeks relative to control; set-up: scale not given: the % may be the effect or the level left
How it was run: (§2)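 After 4 weeks high-fat feeding plus 4 weeks daily dosing, overnight fast, retro-orbital blood into EDTA tubes. Serum split into VLDL, LDL and HDL by polyanionic precipitation; each fraction assayed for TC, PL, TG and apoprotein (mg/dL plasma). Pooled data from 6 rats/group, mean ± SD, dosed groups compared with high-fat group.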

Rattus norvegicus [5] = assay: Antihyperlipidemic activity in HFD-induced hyperlipidemic Charles Foster rat assessed as increase in [I125]-LDL catabolism in plasma membrane of liver at 100 mg/kg/day, po administered for 4 weeks
How it was run: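 Rats on 8 weeks total of high-fat diet, dosed daily for the last 4 weeks, then sacrificed. Human serum LDL radiolabeled with I125; specific binding to liver plasma membrane preparation measured as receptor-mediated LDL catabolism. Mean ± SD, n = 6.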

Rattus norvegicus [6] = assay: Antihyperlipidemic activity in HFD-induced hyperlipidemic Charles Foster rat assessed as decrease in serum triglyceride level at 100 mg/kg, po administered for 4 weeks relative to control; set-up: scale not given: the % may be the effect or the level left
How it was run: (§3)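 Male Charles Foster rats (200−225 g): high-fat diet 4 weeks, then diet plus daily dosing 4 weeks. Overnight fast, retro-orbital blood in EDTA (3 mg/mL blood), centrifuged to serum. TC, PL, TG in mg/dL; LCAT as nmol cholesterol released/h/L plasma. Mean ± SD; dosed groups compared with high-fat group, P by significance levels.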

Rattus norvegicus [7] = assay: Antihyperlipidemic activity in HFD-induced hyperlipidemic Charles Foster rat assessed as increase in deoxycholic acid excretion in feces at 100 mg/kg/day, po administered for 4 weeks measured after 30 days relative to control
How it was run: (§4)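 Rats fed high-fat diet 4 weeks, then diet plus daily dosing 4 weeks. Cholic and deoxycholic acid excreted in feces measured; dosed groups compared with high-fat group, control compared with high-fat group.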

Rattus norvegicus [8] = assay: Antihyperlipidemic activity in HFD-induced hyperlipidemic Charles Foster rat assessed as increase in serum LCAT enzyme level at 100 mg/kg, po administered for 4 weeks relative to control; how it was run: as §3
Rattus norvegicus [9] = assay: Antihyperlipidemic activity in HFD-induced hyperlipidemic Charles Foster rat assessed as decrease in plasma LDL-apoprotein level at 100 mg/kg, po administered for 4 weeks relative to control; set-up: scale not given: the % may be the effect or the level left; how it was run: as §2
Rattus norvegicus [10] = assay: Antihyperlipidemic activity in HFD-induced hyperlipidemic Charles Foster rat assessed as decrease in plasma LDL-triglyceride level at 100 mg/kg, po administered for 4 weeks relative to control; set-up: scale not given: the % may be the effect or the level left; how it was run: as §2
Rattus norvegicus [11] = assay: Antihyperlipidemic activity in HFD-induced hyperlipidemic Charles Foster rat assessed as decrease in plasma VLDL-apoprotein level at 100 mg/kg, po administered for 4 weeks relative to control; set-up: scale not given: the % may be the effect or the level left; how it was run: as §2
Rattus norvegicus [12] = assay: Antihyperlipidemic activity in HFD-induced hyperlipidemic Charles Foster rat assessed as decrease in serum total cholesterol level at 100 mg/kg, po administered for 4 weeks relative to control; set-up: scale not given: the % may be the effect or the level left; how it was run: as §3
Rattus norvegicus [13] = assay: Antihyperlipidemic activity in HFD-induced hyperlipidemic Charles Foster rat assessed as reactivation of LPL activity at 100 mg/kg, po administered for 4 weeks relative to control
How it was run: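 Male Charles Foster rats fed high-fat diet 4 weeks, then diet plus daily dosing 4 weeks. Liver homogenized (10% w/v) in cold 100 mM phosphate buffer pH 7.2; total lipolytic LPL activity read as nmol free fatty acid formed/h/mg protein; pooled data from 6 rats/group, mean ± SD.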

Rattus norvegicus [14] = assay: Antihyperlipidemic activity in HFD-induced hyperlipidemic Charles Foster rat assessed as decrease in plasma VLDL-total cholesterol level at 100 mg/kg, po administered for 4 weeks relative to control; set-up: scale not given: the % may be the effect or the level left; how it was run: as §2
Rattus norvegicus [15] = assay: Antihyperlipidemic activity in HFD-induced hyperlipidemic Charles Foster rat assessed as decrease in plasma VLDL-phospholipid level at 100 mg/kg, po administered for 4 weeks relative to control; set-up: scale not given: the % may be the effect or the level left; how it was run: as §2
Rattus norvegicus [16] = assay: Antihyperlipidemic activity in HFD-induced hyperlipidemic Charles Foster rat assessed as increase in plasma HDL-total cholesterol level at 100 mg/kg, po administered for 4 weeks relative to control; how it was run: as §2
Rattus norvegicus [17] = assay: Antihyperlipidemic activity in HFD-induced hyperlipidemic Charles Foster rat assessed as increase in plasma HDL-apoprotein level at 100 mg/kg, po administered for 4 weeks relative to control; how it was run: as §2
Rattus norvegicus [18] = assay: Antihyperlipidemic activity in HFD-induced hyperlipidemic Charles Foster rat assessed as decrease in liver total cholesterol level at 100 mg/kg, po administered for 4 weeks relative to control; set-up: scale not given: the % may be the effect or the level left
How it was run: (§5)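 Adult male Charles Foster rats (200−225 g), high-fat diet 4 weeks, then diet plus daily dosing 4 more weeks; overnight fast, sacrifice, liver washed in cold 0.15 M KCl and held at 4 °C. Lipids extracted from liver homogenate in CHCl3/CH3OH (2:1 v/v), TC, PL and TG read in mg/g; pooled data from 6 rats/group, mean ± SD.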

Rattus norvegicus [19] = assay: Antihyperlipidemic activity in HFD-induced hyperlipidemic Charles Foster rat assessed as increase in cholic acid excretion in feces at 100 mg/kg/day, po administered for 4 weeks measured after 30 days relative to control; how it was run: as §4
Rattus norvegicus [20] = assay: Antihyperlipidemic activity in HFD-induced hyperlipidemic Charles Foster rat assessed as increase in plasma HDL-triglyceride level at 100 mg/kg, po administered for 4 weeks relative to control; how it was run: as §2
Rattus norvegicus [21] = assay: Antihyperlipidemic activity in HFD-induced hyperlipidemic Charles Foster rat assessed as increase in plasma HDL-phospholipid level at 100 mg/kg, po administered for 4 weeks relative to control; how it was run: as §2
Rattus norvegicus [22] = assay: Antihyperlipidemic activity in HFD-induced hyperlipidemic Charles Foster rat assessed as decrease in serum phospholipid level at 100 mg/kg, po administered for 4 weeks relative to control; set-up: scale not given: the % may be the effect or the level left; how it was run: as §3
Rattus norvegicus [23] = assay: Antihyperlipidemic activity in HFD-induced hyperlipidemic Charles Foster rat assessed as decrease in liver phospholipid level at 100 mg/kg, po administered for 4 weeks relative to control; set-up: scale not given: the % may be the effect or the level left; how it was run: as §5
Rattus norvegicus [24] = assay: Antihyperlipidemic activity in HFD-induced hyperlipidemic Charles Foster rat assessed as decrease in plasma VLDL-triglyceride level at 100 mg/kg, po administered for 4 weeks relative to control; set-up: scale not given: the % may be the effect or the level left; how it was run: as §2
Rattus norvegicus [25] = assay: Antihyperlipidemic activity in HFD-induced hyperlipidemic Charles Foster rat assessed as decrease in plasma LDL-total cholesterol level at 100 mg/kg, po administered for 4 weeks relative to control; set-up: scale not given: the % may be the effect or the level left; how it was run: as §2
Rattus norvegicus [26] = assay: Antihyperlipidemic activity in HFD-induced hyperlipidemic Charles Foster rat assessed as decrease in liver triglyceride level at 100 mg/kg, po administered for 4 weeks relative to control; set-up: scale not given: the % may be the effect or the level left; how it was run: as §5
Rattus norvegicus [27] = assay: Antihyperlipidemic activity in Triton WR-1339-induced hyperlipidemic rat assessed as increase in PHLA enzyme level at 100 mg/kg, po; how it was run: as §1
Rattus norvegicus [28] = assay: Antihyperlipidemic activity in Triton WR-1339-induced hyperlipidemic rat assessed as increase in LCAT enzyme level at 100 mg/kg, po; how it was run: as §1

## CCOC(=O)C(C)(C)Oc1ccc(C(c2cn(C)c3ccccc23)c2cn(C)c3ccccc23)cc1
Rattus norvegicus [1]
  Activity: 10%
Rattus norvegicus [2]
  Activity: 9%
Rattus norvegicus [3]
  Activity: 5%

## CC(C)OC(=O)C(C)(C)Oc1ccc(C(=O)c2ccc(Cl)cc2)cc1 [FENOFIBRATE]
Rattus norvegicus [4]
  Activity: 28%
Rattus norvegicus [5]
  Activity: 30%
Rattus norvegicus [6]
  Activity: 33%
Rattus norvegicus [7]
  Activity: 33%
Rattus norvegicus [8]
  Activity: 34%
Rattus norvegicus [9]
  Activity: 28%
Rattus norvegicus [10]
  Activity: 27%
Rattus norvegicus [11]
  Activity: 35%
Rattus norvegicus [12]
  Activity: 36%
Rattus norvegicus [13]
  Activity: 26%
Rattus norvegicus [14]
  Activity: 28%
Rattus norvegicus [15]
  Activity: 24%
Rattus norvegicus [16]
  Activity: 16%
Rattus norvegicus [17]
  Activity: 17%
Rattus norvegicus [18]
  Activity: 37%
Rattus norvegicus [19]
  Activity: 31%
Rattus norvegicus [20]
  Activity: 16%
Rattus norvegicus [21]
  Activity: 15%
Rattus norvegicus [22]
  Activity: 34%
Rattus norvegicus [23]
  Activity: 33%
Rattus norvegicus [24]
  Activity: 30%
Rattus norvegicus [25]
  Activity: 28%
Rattus norvegicus [26]
  Activity: 34%

## CCOC(=O)C(C)(C)Oc1ccc(C(c2c[nH]c3ccccc23)c2c[nH]c3ccccc23)cc1
Rattus norvegicus [1]
  Activity: 9%
Rattus norvegicus [2]
  Activity: 9%
Rattus norvegicus [3]
  Activity: 6%

## CCOC(=O)C(C)Oc1ccc(C(c2cn(C)c3ccccc23)c2cn(C)c3ccccc23)cc1 (stereo not drawn)
Rattus norvegicus [1]
  Activity: 10%
Rattus norvegicus [2]
  Activity: 6%
Rattus norvegicus [3]
  Activity: 8%

## Cc1ccc(C)c(OCCCC(C)(C)C(=O)O)c1 [GEMFIBROZIL]
Rattus norvegicus [27]
  percent increase: 27%
Rattus norvegicus [1]
  Activity: 33%
Rattus norvegicus [2]
  Activity: 35%
Rattus norvegicus [28]
  Activity: 27 nmol/h/mL
Rattus norvegicus [3]
  Activity: 35%

## CCOC(=O)C(C)Oc1ccc(C(c2c(C)[nH]c3ccccc23)c2c(C)[nH]c3ccccc23)cc1 (stereo not drawn)
Rattus norvegicus [1]
  Activity: 9%
Rattus norvegicus [2]
  Activity: 5%
Rattus norvegicus [3]
  Activity: 8%

## CCOC(=O)C(C)Oc1ccc(C(c2c(C)n(C)c3ccccc23)c2c(C)n(C)c3ccccc23)cc1 (stereo not drawn)
Rattus norvegicus [1]
  Activity: 10%
Rattus norvegicus [2]
  Activity: 10%
Rattus norvegicus [3]
  Activity: 6%

## CCOC(=O)COc1ccc(C(c2cn(C)c3ccccc23)c2cn(C)c3ccccc23)cc1
Rattus norvegicus [1]
  Activity: 10%
Rattus norvegicus [2]
  Activity: 12%
Rattus norvegicus [3]
  Activity: 9%

## CCOC(=O)COc1ccc(C(c2cn(CC)c3ccccc23)c2cn(CC)c3ccccc23)cc1
Rattus norvegicus [1]
  Activity: 12%
Rattus norvegicus [2]
  Activity: 6%
Rattus norvegicus [3]
  Activity: 10%

## CCOC(=O)CCCOc1ccc(C(c2c[nH]c3ccccc23)c2c[nH]c3ccccc23)cc1
Rattus norvegicus [1]
  Activity: 12%
Rattus norvegicus [2]
  Activity: 15%
Rattus norvegicus [3]
  Activity: 12%

## CCOC(=O)COc1ccc(C(c2c[nH]c3ccccc23)c2c[nH]c3ccccc23)cc1
Rattus norvegicus [1]
  Activity: 12%
Rattus norvegicus [2]
  Activity: 25%
Rattus norvegicus [3]
  Activity: 10%

## CCOC(=O)C(C)(C)Oc1ccc(C(c2cn(CC)c3ccccc23)c2cn(CC)c3ccccc23)cc1
Rattus norvegicus [1]
  Activity: 11%
Rattus norvegicus [2]
  Activity: 9%
Rattus norvegicus [3]
  Activity: 9%
